Data set [1] is described as follows: Inhibition of Sporosarcina pasteurii CCM 2056 urease assessed as reduction in ammonia production using urea as substrate measured for 120 mins by phenol-hypochlorite method.
The test system of data set [2] is Sporosarcina pasteurii. As to the kind of experiment: Time-dependent Sporosarcina pasteurii CCM 2056 urease assessed as reduction in ammonia production using urea as substrate by phenol-hypochlorite method.
Data set [3] concerns Sporosarcina pasteurii. As to the kind of experiment: Competitive inhibition of Sporosarcina pasteurii CCM 2056 urease assessed as reduction in ammonia production preincubated with enzyme followed by addition of varying levels of urea as substrate measured for 120 mins by Lineweaver-Burk plot analysis.
Data set [4] has as its system Sporosarcina pasteurii. Nature of the data set: Reversible inhibition of Sporosarcina pasteurii CCM 2056 urease assessed as reduction in ammonia production by measuring recovery of enzyme activity at 10 times IC50 preincubated for 60 mins followed by 100-fold dilution in to PBS containing urea as substrate by Berthelot colorimetric assay relative to control. Further details: Activity: scale not given: the % may be the effect or the level left.

Data set [5] can be described thus: Inhibition of Proteus mirabilis 543 urease at pH 5.5 assessed as reduction in ammonia production using urea as substrate measured after 15 mins by NaOH-hypochlorite method. The essentials:
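Intact Proteus mirabilis cells were tested at pH 5.5, matching physiological urine, with 5 mM urea. Inhibitors were added without preincubation, and IC50 was determined.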

The nature of data set [6]: Inhibition of Proteus mirabilis 543 urease at pH 5.5 assessed as reduction in ammonia production using urea as substrate preincubated for 120 mins followed by substrate addition measured after 15 mins by NaOH-hypochlorite method. The essentials: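 Intact Proteus mirabilis cells were preincubated with inhibitors in PBS for 2 h, then tested at pH 5.5, matching urine acidity, with 5 mM urea. IC50 was determined.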

The nature of data set [7]: Inhibition of Sporosarcina pasteurii CCM 2056 urease assessed as reduction in ammonia production by measuring initial state enzyme-inhibitor complex using urea as substrate measured for 120 mins by phenol-hypochlorite method.
A short description of data set [8]: Inhibition of Sporosarcina pasteurii CCM 2056 urease assessed as reduction in ammonia production by measuring steady state enzyme-inhibitor complex using urea as substrate measured for 120 mins by phenol-hypochlorite method.
The nature of data set [9]: Glutathione reactivity after 36 hrs in presence of 10 mM GSH by 1H NMR analysis.
Data set [10] can be described thus: Glutathione reactivity in pH 7.4 PBS measured after 6 to 36 hrs in presence of 1.375 mmol GSH by DTNB reagent based spectrophotometric method. In a few lines: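 Glutathione served as a model reactive-thiol compound. Unreacted GSH was quantified spectrophotometrically by a modified Ellman method, and reaction progress was followed over time up to 36 h.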
Data set [11] has as its target T1, Papain (Carica papaya) (UniProt P00784).
T1 sequence (whole entry): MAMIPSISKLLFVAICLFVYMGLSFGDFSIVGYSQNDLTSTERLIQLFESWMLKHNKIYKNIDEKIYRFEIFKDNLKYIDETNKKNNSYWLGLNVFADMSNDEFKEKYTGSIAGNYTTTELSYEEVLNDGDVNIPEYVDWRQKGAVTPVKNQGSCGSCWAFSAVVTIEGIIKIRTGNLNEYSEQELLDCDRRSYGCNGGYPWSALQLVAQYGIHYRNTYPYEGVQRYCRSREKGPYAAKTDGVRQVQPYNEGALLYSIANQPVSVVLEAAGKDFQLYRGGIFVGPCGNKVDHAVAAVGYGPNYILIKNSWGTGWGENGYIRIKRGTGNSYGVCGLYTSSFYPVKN
Nature of the data set: Inhibition of Carica papaya papain at 0.1 to 0.25 mM using BzArgOEt as substrate measured for 30 mins.

The test system of the next data set is Proteus mirabilis. As to the kind of experiment: Inhibition of Proteus mirabilis 543 urease at pH 5.5 assessed as reduction in ammonia production using urea as substrate followed by substrate addition by NaOH-hypochlorite method. The conditions noted are these: TDE = time-dependent effect.
Data set [12] can be described thus: Cytotoxicity against mouse BALB/3T3 cells assessed as inhibition of cell proliferation at 100 uM after 72 hrs by SRB assay relative to control. The class given is cell-based. In a few lines: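 Mouse BALB/3T3 cells were tested by SRB assay at a single concentration of 100, with the result given as percent inhibition of proliferation.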
A general note: Sulforhodamine B stains cellular protein and so reports cell mass.

The next data set relates to BALB/3T3. Nature of the data set: Cytotoxicity against mouse BALB/3T3 cells assessed as reduction in cell proliferation after 72 hrs by SRB assay. Type of data set: cell-based. The conditions noted are these: balb/3t3, 72 h. The essentials:
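Mouse BALB/3T3 fibroblasts were scored by SRB assay, with cytotoxicity given as LC50 values.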

Data set [13] addresses T1, Papain (Carica papaya). Nature of the data set: Inhibition of Carica papaya papain at 0.1 to 1 mM using BzArgOEt as substrate measured for 30 mins.
Data set [14] in a line: Glutathione reactivity up to 15 mins in presence of 10 mM GSH by 1H NMR analysis.

Counter-ions that a name gives are not always drawn. Calls of active or inactive are those of the source. The calls are words filed in the database; no cut-off is given here.

The results in this text go back to ChEMBL document CHEMBL3997837, “Potent covalent inhibitors of bacterial urease identified by activity-reactivity profiling” (Bioorg Med Chem Lett, 2017).

Regarding `O=C(O)/C=C/c1ccccc1` [CINNAMIC ACID], the values for the Ki in data set [1] (read-out: Ki), in data set [7] (read-out: Ki) and in data set [8] (read-out: Ki) were 21.5 µM, 595 µM and 23 µM, respectively. For the same molecule, in the data set on Sporosarcina pasteurii [2], the TDI result is “Active”. The mode of inhibition result in the data set with Sporosarcina pasteurii [3] was “Active”. Also, the Activity in the data set with Sporosarcina pasteurii [4] stood at 40.3%. The results for the IC50 in data set [5] (read-out: IC50) and in [6] (read-out: IC50) were 492 µM and 125 µM, respectively. The Drug metabolism result in data set [9] was “Metabolite not detected”. Further, the K in data set [10] is below 1.67e-06 M⁻¹ s⁻¹. Moreover, the log K in data set [10] is above -4. Moreover, at Papain (Carica papaya) [11], the inhibition entry was “inactive”. Further, the inhibition result in the data set with Proteus mirabilis was “Tde”.

As for `COC(=O)/C=C/C1=CC(=O)CC1`, the Ki in [1] (read-out: Ki) came to 0.285 µM; in data set [7] (read-out: Ki) it was 16.7 µM; in [8] (read-out: Ki) it was 0.316 µM. In addition, the inhibition at 72 h, 100 µM in data set [12] turned out to be 35.2%. Moreover, the TDI entry in the data set with Sporosarcina pasteurii [2] is “Active”. Moreover, the mode of inhibition entry in the data set on Sporosarcina pasteurii [3] was “Active”. Also, in the data set on Sporosarcina pasteurii [4], the Activity came out at 16.7%. For the same molecule, the K in data set [10] worked out at 0.166 M⁻¹ s⁻¹. The log K in data set [10] was determined as 0.998.

As for `O=C(O)C#CC(=O)O`, the Ki is 0.0425 µM in data set [1] (read-out: Ki), 3.95 µM in [7] (read-out: Ki) and 0.0553 µM in data set [8] (read-out: Ki). Also, the LC50 result in the data set on BALB/3T3 is given as “Non-Toxic”. The TDI result in the data set on Sporosarcina pasteurii [2] was “Active”. In addition, in the data set on Sporosarcina pasteurii [3], the mode of inhibition entry is “Active”. Besides, the Activity in the data set on Sporosarcina pasteurii [4] was found to be 10.9%. Also, the IC50 in data set [5] (read-out: IC50) came out at 326 µM; in data set [6] (read-out: IC50) it was 88.6 µM. Also, in data set [10], the K came to 0.000122 M⁻¹ s⁻¹. Also, the log K in data set [10] is -2.14. For the same molecule, the inhibition entry on Papain (Carica papaya) [13] was “inactive”. Further, the inhibition result in the data set on Proteus mirabilis was “Tde”.

As to `Cc1ccc(C(=O)/C=C/C(=O)O)cc1`, the results for the Ki in data set [1] (read-out: Ki), in data set [7] (read-out: Ki) and in data set [8] (read-out: Ki) were 6.36 µM, 77.1 µM and 6.64 µM, respectively. Moreover, in [12], the inhibition at 72 h, 100 µM is 31.3%. In the data set on Sporosarcina pasteurii [2], the TDI entry was “Active”. The mode of inhibition entry with Sporosarcina pasteurii [3] is “Active”. For the same molecule, in the data set on Sporosarcina pasteurii [4], the Activity is 32.7%. For the same molecule, the K in [10] is 0.333 M⁻¹ s⁻¹. For the same molecule, the log K in data set [10] was determined as 1.3.

In the case of `COC(=O)/C=C/C(=O)OC` [DIMETHYL FUMARATE], the Ki in [1] (read-out: Ki) was found to be 21.3 µM; in data set [7] (read-out: Ki), 311 µM; in data set [8] (read-out: Ki), 21.7 µM. In the data set on BALB/3T3, the LC50 came to 39.7 µM. The TDI result with Sporosarcina pasteurii [2] is “Active”. Besides, the mode of inhibition result in the data set on Sporosarcina pasteurii [3] is “Active”. The Activity in the data set with Sporosarcina pasteurii [4] was 36.8%. In addition, in [14], the Drug metabolism entry is “Metabolite detected”. Further, the K in data set [10] amounted to 2.62 M⁻¹ s⁻¹. Also, in data set [10], the log K is 2.2.

As to `O=C(O)/C=C/C(=O)O` [FUMARIC ACID], the Ki in data set [1] (read-out: Ki) was found to be 36.5 µM; in data set [7] (read-out: Ki), 432 µM; in data set [8] (read-out: Ki), 37.1 µM. The LC50 entry with BALB/3T3 was “Non-Toxic”. Further, the TDI entry in the data set on Sporosarcina pasteurii [2] was “Active”. Besides, in the data set on Sporosarcina pasteurii [3], the mode of inhibition entry was “Active”. Besides, in the data set on Sporosarcina pasteurii [4], the Activity came to 39.7%. The IC50 came out at 182 µM in data set [5] (read-out: IC50) and 65.5 µM in [6] (read-out: IC50). In addition, the K in [10] amounted to 5e-05 M⁻¹ s⁻¹. In addition, the log K in data set [10] is -2.52. Also, the inhibition result at Papain (Carica papaya) [13] is “inactive”. Also, the inhibition entry in the data set on Proteus mirabilis was “Tde”.

For `O=C1C=CCCC1`, the Ki stood at 0.766 µM in data set [1] (read-out: Ki), 22.8 µM in data set [7] (read-out: Ki) and 0.267 µM in data set [8] (read-out: Ki). Moreover, in data set [12], the inhibition at 72 h, 100 µM was found to be 29.8%. Besides, in the data set on Sporosarcina pasteurii [2], the TDI result was “Active”. Further, the mode of inhibition entry with Sporosarcina pasteurii [3] was “Active”. For the same molecule, the Activity in the data set on Sporosarcina pasteurii [4] stood at 27.2%. Also, the K in data set [10] worked out at 0.37 M⁻¹ s⁻¹. Further, the log K in [10] is 1.35.

Consider `CCOC(=O)/C=C/c1ccccc1` [ETHYL CINNAMATE], for which the inhibitory constant (Ki) result in [1], in data set [7] and in data set [8] was “Not Active” each time. Besides, the inhibition at 72 h, 100 µM in data set [12] worked out at 29.1%. In addition, in the data set with Sporosarcina pasteurii [4], the inhibition result was “inactive”. The IC50 entry in data set [5] and in data set [6] was “Not Active” in each case. Besides, the K in [10] was 1.21e-05 M⁻¹ s⁻¹. In data set [10], the log K was -3.14. In the data set on Proteus mirabilis, the inhibition entry was “Tde”.

On to `COC(=O)C#CC(=O)OC`, for which the Ki in data set [1] (read-out: Ki) stood at 0.00977 µM; in [7] (read-out: Ki) it was 0.973 µM; in data set [8] (read-out: Ki), 0.0124 µM. Besides, the LC50 in the data set on BALB/3T3 is 29.8 µM. Also, the TDI result in the data set on Sporosarcina pasteurii [2] is “Active”. Besides, the mode of inhibition result in the data set with Sporosarcina pasteurii [3] was “Active”. In the data set with Sporosarcina pasteurii [4], the Activity worked out at 9.2%. For the same molecule, in [14], the Drug metabolism result was “Metabolite detected”. The K in data set [10] is 6.47 M⁻¹ s⁻¹. Further, the log K in data set [10] was 2.59.

Usually Ki stands for the dissociation constant of the complex between target and ligand, obtained from inhibition or displacement. Broadly, the IC50 is the concentration that gives 50% inhibition. One may read the inhibition as the relative decrease from the control value, in per cent. Broadly, the LC50 is the concentration lethal to half of the exposed cells or organisms.
